The record followed here is ChEMBL document CHEMBL5712908, “A genome-wide RNAi screen reveals essential therapeutic targets of breast cancer stem cells” (2019).

Experiment [1] has as its target Histone acetyltransferase p300 (Homo sapiens) (UniProt Q09472). Description: Inhibition of EP300 in human S68 cells assessed as K-score by measuring ALDHbr cells by LSR2 cytometer. The experiment is classed as cell-based. A digest of the protocol:
(§1)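 Breast cancer lines exposed continuously for 72 h in adherent culture to a range of doses centred on the MTS-derived IC50 (72 h MTS, absorbance 540 nm). ALDHbr fraction measured by ALDEFLUOR flow cytometry (LSR2) with DEAB control. K-score = linear regression coefficient between untreated condition and the log10 dose at which ALDHbr proportion changes by 50% versus control.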

For experiment [2] the target is unchanged. Description: Inhibition of EP300 in human BrCa-MZ-01 cells assessed as K-score by measuring ALDHbr cells by LSR2 cytometer. It is filed as cell-based. A digest of the protocol: as §1
Experiment [3] has the same target. Description: Inhibition of EP300 in human SUM159 cells assessed as K-score by measuring ALDHbr cells by LSR2 cytometer. The experiment is classed as cell-based. A digest of the protocol:
as §1

Experiment [4] has the same target. Description: Inhibition of EP300 in human SUM149 cells assessed as K-score by measuring ALDHbr cells by LSR2 cytometer. It is filed as cell-based. A digest of the protocol:
as §1

Experiment [5] has the same target. In words: Inhibition of EP300 in human MDA-MB-436 cells assessed as K-score by measuring ALDHbr cells by LSR2 cytometer. The experiment is classed as cell-based. A digest of the protocol: as §1
In experiment [6] the test system is Proteasome. Description: Inhibition of proteasome in human S68 cells assessed as K-score by measuring ALDHbr cells by LSR2 cytometer. As to conditions: condition breast cancer. The method, boiled down:
as §1

Experiment [7] has as its system Proteasome. Description: Inhibition of proteasome in human BrCa-MZ-01 cells assessed as K-score by measuring ALDHbr cells by LSR2 cytometer. As to conditions: condition breast cancer. The method, boiled down: as §1
In experiment [8] the test system is Proteasome. Description: Inhibition of proteasome in human SUM159 cells assessed as K-score by measuring ALDHbr cells by LSR2 cytometer. As to conditions: condition breast cancer. The method, boiled down:
as §1

The test system of experiment [9] is Proteasome. Description: Inhibition of proteasome in human SUM149 cells assessed as K-score by measuring ALDHbr cells by LSR2 cytometer. As to conditions: condition breast cancer. The method, boiled down: as §1
Experiment [10] has as its system Proteasome. In words: Inhibition of proteasome in human MDA-MB-436 cells assessed as K-score by measuring ALDHbr cells by LSR2 cytometer. As to conditions: condition breast cancer. A digest of the protocol: as §1
Experiment [11] deals with SUM-159-PT. In words: Anticancer activity against human SUM159 cells assessed as decrease in primary tumor sphere formation incubated for 72 hrs by Extreme limiting dilution analysis. It is filed as functional, cell-based. A digest of the protocol:
(§2)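 Cells drug-treated in adherent culture for 72 h, then plated as single cells in ultra-low attachment 96-well plates in serum-free mammary epithelium basal medium. Plating at 25/10/5/3/2/1 cells per well, 18–36 wells per condition. Wells with ≥1 sphere after 10 days scored positive. Secondary spheres were made by dissociating primary spheres. Frequency by ELDA; n = 4; pairwise chi-square test.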

For experiment [12], the system named is SUM-159-PT. In words: Anticancer activity against human SUM159 cells assessed as decrease in secondary tumor sphere formation incubated for 72 hrs by Extreme limiting dilution analysis. The experiment is classed as functional, cell-based. A digest of the protocol: as §2
In experiment [13] the target is T1, Double-stranded RNA-specific editase 1 (Homo sapiens) (UniProt P78563).
T1 sequence (whole entry): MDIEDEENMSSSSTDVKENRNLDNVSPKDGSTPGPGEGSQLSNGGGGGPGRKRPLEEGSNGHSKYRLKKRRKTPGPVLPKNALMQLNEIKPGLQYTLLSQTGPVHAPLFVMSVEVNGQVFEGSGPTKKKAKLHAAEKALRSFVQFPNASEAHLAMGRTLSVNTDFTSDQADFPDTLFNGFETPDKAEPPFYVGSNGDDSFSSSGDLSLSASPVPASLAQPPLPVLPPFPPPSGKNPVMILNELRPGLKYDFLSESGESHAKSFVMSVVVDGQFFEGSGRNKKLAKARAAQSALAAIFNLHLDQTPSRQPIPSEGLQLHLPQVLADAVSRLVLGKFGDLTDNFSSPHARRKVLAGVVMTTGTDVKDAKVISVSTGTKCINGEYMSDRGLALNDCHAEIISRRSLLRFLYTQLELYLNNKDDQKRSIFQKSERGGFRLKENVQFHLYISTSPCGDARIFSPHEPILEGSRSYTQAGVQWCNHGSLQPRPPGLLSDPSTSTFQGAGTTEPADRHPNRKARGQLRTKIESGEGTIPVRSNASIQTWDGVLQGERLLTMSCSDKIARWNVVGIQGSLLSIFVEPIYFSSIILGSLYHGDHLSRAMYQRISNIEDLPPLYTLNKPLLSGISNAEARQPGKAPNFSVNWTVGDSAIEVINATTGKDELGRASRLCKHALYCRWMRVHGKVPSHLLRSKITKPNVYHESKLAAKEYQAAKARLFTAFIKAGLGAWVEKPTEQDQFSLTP
In words: Inhibition of ADARB1 in human S68 cells assessed as K-score by measuring ALDHbr cells by LSR2 cytometer. It is filed as cell-based. A digest of the protocol:
as §1

Experiment [14] addresses T1, Double-stranded RNA-specific editase 1 (Homo sapiens). In words: Inhibition of ADARB1 in human BrCa-MZ-01cells assessed as K-score by measuring ALDHbr cells by LSR2 cytometer. The experiment is classed as cell-based. The method, boiled down: as §1
For experiment [15] the target is unchanged. In words: Inhibition of ADARB1 in human SUM159 cells assessed as K-score by measuring ALDHbr cells by LSR2 cytometer. The experiment is classed as cell-based. The method, boiled down: as §1
Experiment [16] shares this target. Description: Inhibition of ADARB1 in human SUM149 cells assessed as K-score by measuring ALDHbr cells by LSR2 cytometer. It is filed as cell-based. The method, boiled down:
as §1

The target is the same in experiment [17]. In words: Inhibition of ADARB1 in human MDA-MB-436 cells assessed as K-score by measuring ALDHbr cells by LSR2 cytometer. It is filed as cell-based. A digest of the protocol: as §1
Experiment [18] has as its system SUM149PT. In words: Anticancer activity against human SUM149 cells assessed as decrease in ALDHbr cells at 2 nM by LSR2 cytometer analysis. The experiment is classed as functional, cell-based. A digest of the protocol:
(§3)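 Cells continuously exposed to drug for 72 h in adherent culture; single-cell suspensions stained with ALDEFLUOR kit and ALDH-high population measured by flow cytometry (LSR2) against a DEAB control. Residual ALDHbr proportion reported (n = 8), mean ± SD, Student's t-test.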

In experiment [19] the test system is SUM-159-PT. Description: Anticancer activity against human SUM159 cells assessed as decrease in ALDHbr cells at 2 nM by LSR2 cytometer analysis. It is filed as functional, cell-based. A digest of the protocol:
as §3

The test system of experiment [20] is SUM149PT. In words: Anticancer activity against human SUM149 cells assessed as decrease primary tumor sphere formation at 2 nM incubated for 72 hrs by Extreme limiting dilution analysis. The experiment is classed as functional, cell-based. The method, boiled down:
(§4)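 Cells given drug (2 nM when combined with other agents) for 72 h in adherent culture, then plated as single cells in ultra-low attachment 96-well plates in serum-free mammary epithelium basal medium at 25/10/5/3/2/1 cells per well (18–36 wells per condition). Wells holding ≥1 sphere at 10 days scored positive. Sphere-forming frequency by extreme limiting dilution analysis, pairwise chi-square, n = 4.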

Experiment [21] deals with SUM-159-PT. Description: Anticancer activity against human SUM159 cells assessed as decrease primary tumor sphere formation at 2 nM incubated for 72 hrs by Extreme limiting dilution analysis. It is filed as functional, cell-based. The method, boiled down:
as §4

Activity calls are given as the source filed them. The calls are words filed in the database; no cut-off is given here.

Histone acetyltransferase p300 (Homo sapiens), sequence (Q09472 whole entry): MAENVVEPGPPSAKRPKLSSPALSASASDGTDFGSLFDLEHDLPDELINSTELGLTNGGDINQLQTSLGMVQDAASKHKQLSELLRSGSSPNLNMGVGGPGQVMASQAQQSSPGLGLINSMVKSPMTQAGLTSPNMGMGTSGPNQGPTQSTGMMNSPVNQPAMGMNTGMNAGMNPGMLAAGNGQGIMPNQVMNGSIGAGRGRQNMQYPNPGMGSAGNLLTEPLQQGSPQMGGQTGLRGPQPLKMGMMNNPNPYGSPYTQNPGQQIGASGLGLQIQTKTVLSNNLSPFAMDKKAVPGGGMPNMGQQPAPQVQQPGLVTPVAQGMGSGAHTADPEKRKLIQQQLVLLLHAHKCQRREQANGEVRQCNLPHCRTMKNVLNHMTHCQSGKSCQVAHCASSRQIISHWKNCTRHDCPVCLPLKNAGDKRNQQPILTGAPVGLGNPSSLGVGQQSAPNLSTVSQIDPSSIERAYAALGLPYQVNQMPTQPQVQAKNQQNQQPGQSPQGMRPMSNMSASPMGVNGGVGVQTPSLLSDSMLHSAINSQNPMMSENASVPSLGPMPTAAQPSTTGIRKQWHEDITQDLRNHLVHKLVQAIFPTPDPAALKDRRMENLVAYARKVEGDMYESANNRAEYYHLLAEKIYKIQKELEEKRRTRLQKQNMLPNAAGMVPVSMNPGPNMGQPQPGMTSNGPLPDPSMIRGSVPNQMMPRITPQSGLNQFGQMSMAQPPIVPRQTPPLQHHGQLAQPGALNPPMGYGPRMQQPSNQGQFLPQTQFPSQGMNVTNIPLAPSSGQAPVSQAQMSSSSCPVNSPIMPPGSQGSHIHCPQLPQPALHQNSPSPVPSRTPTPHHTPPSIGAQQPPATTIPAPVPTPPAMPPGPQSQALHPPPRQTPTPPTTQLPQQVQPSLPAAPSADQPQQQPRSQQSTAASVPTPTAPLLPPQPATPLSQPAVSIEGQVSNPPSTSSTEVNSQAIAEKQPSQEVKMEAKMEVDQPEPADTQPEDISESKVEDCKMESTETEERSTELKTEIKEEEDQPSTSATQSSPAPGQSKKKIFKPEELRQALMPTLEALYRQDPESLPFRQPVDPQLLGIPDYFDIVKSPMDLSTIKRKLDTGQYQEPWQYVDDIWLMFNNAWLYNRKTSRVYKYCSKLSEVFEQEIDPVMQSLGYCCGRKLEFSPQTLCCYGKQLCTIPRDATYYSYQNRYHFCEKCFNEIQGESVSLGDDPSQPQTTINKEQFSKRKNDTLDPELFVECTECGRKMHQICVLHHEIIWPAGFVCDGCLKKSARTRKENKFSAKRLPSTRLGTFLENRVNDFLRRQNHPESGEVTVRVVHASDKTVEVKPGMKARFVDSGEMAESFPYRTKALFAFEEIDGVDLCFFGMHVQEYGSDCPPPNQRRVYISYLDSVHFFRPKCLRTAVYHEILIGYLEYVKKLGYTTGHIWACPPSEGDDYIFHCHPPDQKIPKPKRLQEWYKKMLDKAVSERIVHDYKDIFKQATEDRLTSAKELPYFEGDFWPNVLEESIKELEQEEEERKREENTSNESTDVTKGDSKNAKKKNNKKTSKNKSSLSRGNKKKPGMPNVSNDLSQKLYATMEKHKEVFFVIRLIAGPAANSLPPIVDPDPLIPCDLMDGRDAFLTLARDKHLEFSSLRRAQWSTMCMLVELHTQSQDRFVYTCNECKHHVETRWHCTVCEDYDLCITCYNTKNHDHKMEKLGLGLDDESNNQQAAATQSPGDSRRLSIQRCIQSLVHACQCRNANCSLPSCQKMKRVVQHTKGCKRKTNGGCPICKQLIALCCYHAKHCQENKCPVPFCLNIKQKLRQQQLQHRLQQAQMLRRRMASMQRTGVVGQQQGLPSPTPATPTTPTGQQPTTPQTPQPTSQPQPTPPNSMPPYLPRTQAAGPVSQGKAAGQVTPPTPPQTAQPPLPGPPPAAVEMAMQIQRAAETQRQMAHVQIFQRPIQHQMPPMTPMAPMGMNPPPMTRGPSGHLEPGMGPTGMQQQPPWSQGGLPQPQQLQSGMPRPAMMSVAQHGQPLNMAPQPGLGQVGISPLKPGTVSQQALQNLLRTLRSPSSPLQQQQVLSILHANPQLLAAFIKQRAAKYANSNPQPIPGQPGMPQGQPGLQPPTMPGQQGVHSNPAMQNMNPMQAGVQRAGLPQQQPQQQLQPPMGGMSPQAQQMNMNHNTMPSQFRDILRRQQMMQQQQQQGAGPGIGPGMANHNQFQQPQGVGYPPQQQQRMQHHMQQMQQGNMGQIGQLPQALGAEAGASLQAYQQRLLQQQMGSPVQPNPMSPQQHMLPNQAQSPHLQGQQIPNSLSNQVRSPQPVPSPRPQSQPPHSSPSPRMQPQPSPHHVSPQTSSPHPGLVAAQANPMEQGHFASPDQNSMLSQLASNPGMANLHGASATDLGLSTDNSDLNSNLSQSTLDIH

On to `COc1ccc(CCc2nc3cc(-c4c(C)noc4C)ccc3n2C[C@H](C)N2CCOCC2)cc1Cl`, for which the Activity was 0.08 in experiment [1]; -0.01 in experiment [2]; -0.02 in [3]; 0.1 in experiment [4]; -0.04 in experiment [5].
For the molecule `CCC(=O)N1CCOc2c(cc(-c3ccc(OC)c(OC)c3)cc2OC[C@H]2CCCN(C)C2)C1`, the Activity in experiment [1] worked out at 0.22; in experiment [2], 0.01; in [3], 0.02; in [4] it was 0.1; in experiment [5], 0.14.
As for `CC(C)C[C@H](NC(=O)[C@H](CCc1ccccc1)NC(=O)CN1CCOCC1)C(=O)N[C@@H](Cc1ccccc1)C(=O)N[C@@H](CC(C)C)C(=O)[C@@]1(C)CO1` [CARFILZOMIB], the Activity with Proteasome [6] is -0.09; in the experiment on Proteasome [7] it was -0.08; in the experiment on Proteasome [8], 0.01; in the experiment on Proteasome [9] it was -0.03; with Proteasome [10] it was -0.08.
Consider `CCCc1cc(C)[nH]c(=O)c1CNC(=O)c1cc(-c2ccnc(N3CCN(C)CC3)c2)cc2c1cnn2C(C)C`, for which the result in the experiment with SUM-159-PT [11] and with SUM-159-PT [12] was inactive.
As for `Nc1ncnc2c1nnn2[C@@H]1O[C@H](CO)[C@@H](O)[C@H]1O`, the Activity was -0.01 in experiment [13]; -0.01 in [14]; -0.11 in [15]; 0.12 in experiment [16]; -0.02 in experiment [17].
On to `CC(=O)O[C@@]12CO[C@@H]1C[C@H](O)[C@@]1(C)C(=O)[C@H](O)C3=C(C)[C@@H](OC(=O)[C@H](O)[C@@H](NC(=O)OC(C)(C)C)c4ccccc4)C[C@@](O)([C@@H](OC(=O)c4ccccc4)[C@H]21)C3(C)C`, for which the outcome in the experiment with SUM149PT [18], in the experiment on SUM-159-PT [19], in the experiment with SUM149PT [20] and in the experiment with SUM-159-PT [21] was inactive.
